# Measured values collected from several papers.
# Protocols differ between the studies behind these lines.
# Target: Tyrosine-protein kinase Lyn (LYN, Homo sapiens, UniProt P07948)
SMILES,test,conditions,measurement,result
Cn1cc(-c2cc(F)cc(N3CCn4c(cc5c4CCCC5)C3=O)c2CO)cc(Nc2ccc(N3CCN(C4COC4)CC3)cn2)c1=O,"enzyme activity, inhibitor",0.1 µM,inhibition,12%
Cc1ncc(C)n2nc(/C=C/c3nc(N4CCCC4)cc(N4CCOCC4)n3)nc12,"enzyme activity, inhibitor",10 µM,inhibition,-13%
O=C(Nc1cccnn1)N1CCN([C@@H]2CCOc3cc(C(F)(F)F)ccc32)CC1,"enzyme activity, inhibitor",20 µM,inhibition,-4%
O=c1[nH]c2ccccc2n1C1CCN(Cc2ccc(-c3[nH]c4cc5ncnc5cc4nc3-c3ccccc3)cc2)CC1,enzyme activity,0.5 µM,remaining activity,102%
Cc1nn(C)cc1-c1nc2c(N3CCN(Cc4ccc(Cl)cc4)CC3)c(Cl)cnc2[nH]1,"binding, competition with immobilised ligand",1 µM,remaining binding,86%
Cn1cncc1[C@](O)(COc1ccc(C#N)cc1-c1ccc(OC(F)(F)F)cc1)c1ccc(C#N)cc1,"cell-free assay, competition with immobilised ligand",1 µM,remaining binding,90%
CC(C)(C)c1cc(C=C(C#N)C#N)cc(Br)c1O,"enzyme activity, inhibitor",0.5 µM,remaining activity,74.1%
N#CC1(c2ccccn2)CCN(Cc2cc(C(=O)O)c(=O)n3ccccc23)CC1,"cell-free assay, competition with immobilised ligand",1 µM,remaining binding,100%
COc1ncccc1-c1cnn2ccc(N3CCN(C(=O)OC(C)C)CC3)nc12,"binding, competition with immobilised ligand",1 µM,remaining binding,79%
